Reference: ChEMBL document CHEMBL1759860, “Synthesis and biological evaluation of 5-membered spiro heterocycle-benzopyran derivatives against myocardial ischemia” (2011)
Calls of active or inactive are those of the source. The rule behind the calls is not given here.

Columns and labels:
H9c2 [1] = test: Anti-ischemic activity against ischemia/reperfusion-induced rat H9c2 cell death assessed as cell viability at 10 uM (Rbv = 63 +/- 2%); assay type: functional; conditions: read-out: Activity
H9c2 [2] = test: Anti-ischemic activity against ischemia/reperfusion-induced rat H9c2 cell death assessed as cell viability at 10 uM in presence of mito-KATP channel blocker 5-hydroxydecanoic acid; assay type: functional, cell-based
Rattus norvegicus [3] = test: Anti-ischemic activity against Langendorff perfused Wistar rat heart assessed as recovery of post-ischemic inotropic functionality measured during whole reperfusion period at 40 mg/kg, ip relative to control; assay type: functional, organism-based; set-up: dose 40 mg/kg; conditions: Wister
In short: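 Rats pre-treated with test agent 40 mg/kg before heart isolation. Langendorff-perfused hearts underwent ischemia then reperfusion. Rate-pressure product (RPP) was recorded over the reperfusion period and expressed as % of pre-ischemic RPP.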

Rattus norvegicus [4] = test: Anti-ischemic activity against in Langendorff perfused Wistar rat heart assessed as reduction in ischemia-induced left ventricular tissue injury at 40 mg/kg, ip by morphological analysis; assay type: functional, organism-based; set-up: dose 40 mg/kg; conditions: Wister
In short: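 Hearts came from rats pre-treated at 40 mg/kg and underwent ischemia/reperfusion in Langendorff perfusion. Left ventricles were analysed morphologically for injured tissue. Infarct size was expressed as % of left ventricular area (Ai/ALV%).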

H9c2 [5] = test: Anti-ischemic activity against ischemia/reperfusion-induced rat H9c2 cell death assessed as cell viability at 100 uM in presence of mito-KATP channel blocker 5-hydroxydecanoic acid; assay type: functional, cell-based
H9c2 [6] = test: Anti-ischemic activity against ischemia/reperfusion-induced rat H9c2 cell death assessed as cell viability at 100 uM (Rbv = 63 +/- 2%); assay type: functional; conditions: read-out: Activity

CC(=O)Nc1ccc(CN2CC3(CC(C)(C)Oc4ccccc43)OCC2=O)cc1 (stereo not given)
viability at 10 µM (H9c2 [1]): 99% | Activity (H9c2 [2]): inactive | Activity (Rattus norvegicus [3]): Active | Activity (Rattus norvegicus [4]): Active

CC(=O)Nc1ccc(CN2CC3(CC(C)(C)Oc4ccc(Br)cc43)OC2=O)cc1 (racemic)
viability at 10 µM (H9c2 [1]): 81%

CC(=O)Nc1ccc(CN2C(=N)C3(CC(C)(C)Oc4ccc(Br)cc43)OC2=O)cc1 (racemic)
viability at 10 µM (H9c2 [1]): 76%

CC(=O)Nc1ccc(CN2C(=N)C3(CC(C)(C)Oc4ccccc43)OC2=O)cc1 (racemic)
viability at 10 µM (H9c2 [1]): 68%

CC1(C)CC2(CN(Cc3ccc(NS(C)(=O)=O)cc3)C(=O)O2)c2ccccc2O1 (racemic)
viability at 10 µM (H9c2 [1]): 84%

CC1(C)CC2(OC(=O)N(Cc3ccc(NS(C)(=O)=O)cc3)C2=N)c2cc(Br)ccc2O1 (racemic)
viability at 10 µM (H9c2 [1]): 78%

CC(=O)Nc1ccc(CN2CC3(CC(C)(C)Oc4ccccc43)OC2=O)cc1 (racemic)
viability at 10 µM (H9c2 [1]): 92% | Activity (H9c2 [2]): inactive | Activity (Rattus norvegicus [3]): Active | Activity (Rattus norvegicus [4]): Active

CC1=Nc2ccc(Cl)cc2S(=O)(=O)N1 [DIAZOXIDE]
Activity (H9c2 [5]): inactive | viability at 100 µM (H9c2 [6]): 103%
